Measured values as given in ChEMBL document CHEMBL3124806, “Imidazopyridine-fused [1,3]-diazepinones: synthesis and antiproliferative activity” (Eur J Med Chem, 2014).
Calls of active or inactive are those of the source. The rule behind the calls is not given here.

Columns and labels:
MDA-MB-435 [1] = test: Induction of apoptosis in human MDA-MB-435 cells assessed as dispersed and rounded cells at 5 uM after 20 hrs by Hoechst 33342 staining-based phase-contrast microscopy; assay type: functional, cell-based
Procedure, shortened: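 MDA-MB-435 human melanoma cells were grown in Ham's F12/DMEM (1:1) with 10% FCS and antibiotics at 37 °C under 5% CO₂. Cells were exposed to 5 μM compound or left untreated. They were imaged by phase-contrast microscopy 20 h after treatment.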

MDA-MB-435 [2] = test: Cell cycle arrest in human MDA-MB-435 cells assessed as accumulation at S phase at 5 uM after 48 hrs by propidium iodide staining-based FACS analysis (reference value: 22.8%); assay type: functional

Q: `C[C@@H]1NC(c2ccc(Br)cc2)=Nc2nc3ccccn3c2C1=O` was tested. Which Activity (MDA-MB-435 [1]) did it give?
A: Active

Q: What about the Activity (MDA-MB-435 [2]) of the same molecule?
A: 30.8%
